According to PubChem BioAssay AID504323 (Broad Institute, 2011):
The source made the active and inactive calls.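 Rule for the calls: active = compounds lowering the viability signal whose fitted AC50 is no more than ten times their top tested dose; inconclusive = flat fit with a 30 to 70% drop, or poor fit; inactive = the rest.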

Columns and labels:
[1] = toxicity in U2OS HRE-luc cells, zinc medium, dose response, cytotoxicity control for HIF pathway activator project, zinc-supplemented medium, dry powder (AID 504323); conditions: U2OS HRE-luciferase cells, viability toxicity, luminescence; at 38 µM (top of the series)
In short: (§1)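 assay system = human U2OS osteosarcoma cells carrying a 3×HRE-luciferase reporter | input = 6,000 cells/well | doses = 8 points, 3-fold steps | schedule = 24 h attachment, then 24 h compound exposure at 37 °C | technique = CellTiter-Glo luminescence for cell viability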

[2] = system: U2OS HRE-luciferase cells, viability toxicity, luminescence; test: as above
In short: as §1

SMILES | activity change, negative = toxicity [1] | AC50 [2]
Clc1cccc(CNc2nc(-c3ccccn3)nnc2-c2ccccc2)c1 | -1.81% (inactive) | 
c1ccc(-c2nnc(-c3ccccn3)nc2NCCN2CCOCC2)cc1 | 3.62% (inactive) | 
c1ccc(-c2cccc(CNc3nc(-c4ccccn4)nnc3-c3ccccc3)c2)cc1 | 21.1% (inactive) | 
O=C(c1cc(-c2ccccc2)on1)N1CCC(N2CCCC2)CC1 | 4.1% (inactive) | 
CC(Nc1nc(-c2ccccn2)nnc1-c1ccccc1)c1ccccc1 (centres undefined) | -0.542% (inactive) | 
CCCCNC(=O)c1cc(-c2ccccc2)on1 | 15.6% (inactive) | 
Cc1ccccc1CNc1nc(-c2ccccn2)nnc1-c1ccccc1 | -8.68% (inactive) | 
CC(C)(C)CCNC(=O)c1cc(-c2ccccc2)on1 | -8.3% (inactive) | 
O=C(NCc1ccccc1)c1cc(-c2ccccc2)on1 | 4.7% (inactive) | 
CN1CCN(c2nc(-c3ccccn3)nnc2-c2ccccc2)CC1 | -11.4% (inactive) | 
c1ccc(-c2nnc(-c3ccccn3)nc2NCCc2ccccn2)cc1 | 12.3% (inactive) | 
Oc1ccc(CN2CCC(Cc3ccccc3)CC2)c2cccnc12 | -1.98% (inactive) | 
CN(C)CCNC(=O)c1cc(-c2ccccc2)on1 | 7.75% (inactive) | 
OCC1CCN(c2nc(-c3ccccn3)nnc2-c2ccccc2)CC1 | 10.9% (inactive) | 
CC(C)(C)CCNc1nc(-c2ccccn2)nnc1-c1ccccc1 | -16.3% (inactive) | 
COc1cccc(CNc2nc(-c3ccccn3)nnc2-c2ccccc2)c1 | -8.43% (inactive) | 
Cc1ccccc1CNC(=O)c1cc(-c2ccccc2)on1 | 6.54% (inactive) | 
c1ccc(-c2nnc(-c3ccccn3)nc2NCCCN2CCOCC2)cc1 | 23.8% (inactive) | 
CN(C)c1nc(-c2ccccn2)nnc1-c1ccccc1 | 33.4% (inactive) | 
O=C(NC1Cc2ccccc2C1)c1cc(-c2ccccc2)on1 | -8.56% (inactive) | 

SMILES | activity change, negative = toxicity [1] | AC50 [2]
Cc1ccc(Nc2nc(-c3ccccn3)nnc2-c2ccccc2)cn1 | 3.19% (inactive) | 
c1ccc(-c2nnc(-c3ccccn3)nc2NCc2ccccn2)cc1 | -3.76% (inactive) | 
c1ccc(-c2nnc(-c3ccccn3)nc2NCC2CCOCC2)cc1 | 14.9% (inactive) | 
OCC1CCN(Cc2ccc(O)c3ncccc23)CC1 | -18.1% (inactive) | 
c1ccc(-c2nnc(-c3ccccn3)nc2N2CCC(c3ccccc3)C2)cc1 (centres undefined) | -12.2% (inactive) | 
CC1CN(Cc2ccc(O)c3ncccc23)CC(C)O1 (centres undefined) | -3.44% (inactive) | 
c1ccc(-c2nnc(Nc3nc(-c4ccccn4)nnc3-c3ccccc3)s2)cc1 |  | > 38 µM (inactive)
O=C(NCCCCO)c1cc(-c2ccccc2)on1 | 6.82% (inactive) | 
Cn1c(-c2ccccc2)cnc1NC(=O)c1cc(-c2ccccc2)on1 | -1.6% (inactive) | 
O=C(c1cc(-c2ccccc2)on1)N1CCc2cccnc21 | -4.78% (inactive) | 
O=C(NCC1CCCCC1)c1cc(-c2ccccc2)on1 | -11% (inactive) | 
O=C(NCCCO)c1cc(-c2ccccc2)on1 | 3.54% (inactive) | 
O=C(Nc1nnc(-c2ccccc2)s1)c1cc(-c2ccccc2)on1 | 16.2% (inactive) | 
c1ccc(-c2nnc(-c3ccccn3)nc2Nc2nc3ccccc3s2)cc1 |  | 8.1 µM
O=C(NCCCN1CCOCC1)c1cc(-c2ccccc2)on1 | 15.2% (inactive) | 
Cc1cccc(CNC(=O)c2cc(-c3ccccc3)on2)c1 | -2.43% (inactive) | 
C[C@H](Nc1nc(-c2ccccn2)nnc1-c1ccccc1)C1CCCCC1 | -13.5% (inactive) | 
c1ccc(-c2nnc(-c3ccccn3)nc2N2CCC(N3CCOCC3)CC2)cc1 | 21.5% (inactive) | 
COc1ccccc1N1CCN(Cc2ccc(O)c3ncccc23)CC1 | -14.5% (inactive) | 
